From ChEMBL document CHEMBL3867431, “Synthesis and structure-activity relationships of novel arylpiperazines as potent antagonists of α1-adrenoceptor” (Eur J Med Chem, 2016)

What was measured:
[1] = biological target: T1, Alpha-1D adrenergic receptor (Homo sapiens, UniProt P25100); experiment: Displacement of [3H]prazosin from human alpha1D-adrenoceptor expressed in CHO cell membranes measured after 30 mins
T1 sequence (P25100 whole entry): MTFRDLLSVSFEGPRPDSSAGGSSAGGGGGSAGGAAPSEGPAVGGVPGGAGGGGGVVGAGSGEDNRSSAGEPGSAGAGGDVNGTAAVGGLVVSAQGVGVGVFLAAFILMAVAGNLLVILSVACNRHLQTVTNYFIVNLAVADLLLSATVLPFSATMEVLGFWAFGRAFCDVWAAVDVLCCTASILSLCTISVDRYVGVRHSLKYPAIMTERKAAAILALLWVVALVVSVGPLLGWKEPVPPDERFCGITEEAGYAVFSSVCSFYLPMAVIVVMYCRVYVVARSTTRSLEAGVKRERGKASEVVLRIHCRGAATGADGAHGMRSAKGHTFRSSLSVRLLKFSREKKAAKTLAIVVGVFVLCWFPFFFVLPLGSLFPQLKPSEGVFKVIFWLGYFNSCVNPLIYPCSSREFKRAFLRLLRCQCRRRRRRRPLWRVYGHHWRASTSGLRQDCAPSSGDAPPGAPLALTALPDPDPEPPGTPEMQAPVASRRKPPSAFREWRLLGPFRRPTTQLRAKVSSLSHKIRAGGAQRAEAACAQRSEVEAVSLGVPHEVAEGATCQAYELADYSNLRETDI
How it was run: (§1)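 Membranes (30 µg protein) from stably transfected CHO cells, each expressing one human α1 subtype, incubated 30 min at 25 °C in 50 mM Tris-HCl pH 7.4 with 0.1-0.4 nM [3H]prazosin and competitor 1 pM-10 µM. Nonspecific binding defined with 10 µM phentolamine. Filtration over PEI-treated filters. Ki from IC50 via Cheng-Prusoff; 2-3 experiments in triplicate.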

[2] = biological target: T2, Alpha-1A adrenergic receptor (Rattus norvegicus) (UniProt P43140); experiment: Antagonist activity at alpha1A-adrenoceptor in Wistar rat prostatic vas deference assessed as inhibition of (-)-NE-induced contractions preincubated for 60 mins before (-)-NE challenge measured after 45 mins
T2 sequence (whole entry): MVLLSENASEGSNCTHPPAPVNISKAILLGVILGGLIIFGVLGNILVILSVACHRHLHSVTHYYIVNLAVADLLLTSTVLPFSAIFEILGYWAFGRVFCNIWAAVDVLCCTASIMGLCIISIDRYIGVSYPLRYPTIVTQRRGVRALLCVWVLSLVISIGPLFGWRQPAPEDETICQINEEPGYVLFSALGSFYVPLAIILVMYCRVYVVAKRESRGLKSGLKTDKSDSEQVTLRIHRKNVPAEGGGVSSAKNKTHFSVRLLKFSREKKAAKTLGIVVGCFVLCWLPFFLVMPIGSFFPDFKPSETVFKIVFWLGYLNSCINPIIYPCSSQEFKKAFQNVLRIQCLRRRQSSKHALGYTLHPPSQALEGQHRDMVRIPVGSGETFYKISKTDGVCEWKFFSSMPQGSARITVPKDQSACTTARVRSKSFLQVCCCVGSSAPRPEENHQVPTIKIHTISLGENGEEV
How it was run: (§2)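 Male Wistar rats (275-300 g); prostatic vas deferens segments (2 cm) under 0.35 g tension at 37 °C in Tyrode with cocaine, aerated 5% CO2/95% O2. Tissue primed twice with 10 µM (-)-NE, then a cumulative isotonic (-)-NE curve. Antagonist equilibrated 60 min before a repeat curve. Line 1 gives pKB = log(DR-1) - log[B] at one or two concentrations; line 4 gives pA2 from Schild plot, slope constrained to -1. Mean ± SE, 4-5 experiments.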

[3] = biological target: T3, Alpha-1B adrenergic receptor (Rattus norvegicus, UniProt P15823); experiment: Antagonist activity at alpha1B-adrenoceptor in Wistar rat spleen assessed as inhibition of phenylphrine-induced contractions measured after 30 mins in presence of (+/-)-propranolol hydrochloride; settings: 0.5 h
T3 sequence (P15823 whole entry): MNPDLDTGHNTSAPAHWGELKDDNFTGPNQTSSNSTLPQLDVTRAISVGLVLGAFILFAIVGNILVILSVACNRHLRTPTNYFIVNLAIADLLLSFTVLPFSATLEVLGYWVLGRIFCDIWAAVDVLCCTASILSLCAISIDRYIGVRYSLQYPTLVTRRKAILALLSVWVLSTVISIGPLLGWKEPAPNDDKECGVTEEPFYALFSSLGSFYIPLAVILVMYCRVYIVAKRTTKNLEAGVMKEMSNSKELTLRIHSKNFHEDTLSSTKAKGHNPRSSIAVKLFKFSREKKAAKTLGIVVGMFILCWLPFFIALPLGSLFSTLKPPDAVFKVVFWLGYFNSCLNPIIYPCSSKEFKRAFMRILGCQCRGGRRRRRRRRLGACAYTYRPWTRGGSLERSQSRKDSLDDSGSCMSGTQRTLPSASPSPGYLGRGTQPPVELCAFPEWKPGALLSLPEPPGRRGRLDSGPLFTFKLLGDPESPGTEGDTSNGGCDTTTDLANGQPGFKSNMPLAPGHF
How it was run: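 Male Wistar rat spleen strips in Krebs-type solution at 37 °C with (±)-propranolol 4 µM, under 1 g resting tension, equilibrated 2 h. Cumulative isometric phenylephrine curves at 30 min intervals; first discarded, second used as control, then a curve after 30 min antagonist incubation. pKB = log(DR-1) - log[B] from ED50 ratio. Mean ± SE, 4-5 experiments.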

[4] = biological target: T4, Alpha-1A adrenergic receptor (Homo sapiens, UniProt P35348); experiment: Displacement of [3H]prazosin from human alpha1A-adrenoceptor expressed in CHO cell membranes measured after 30 mins; how it was run: as §1
T4 sequence (P35348 whole entry): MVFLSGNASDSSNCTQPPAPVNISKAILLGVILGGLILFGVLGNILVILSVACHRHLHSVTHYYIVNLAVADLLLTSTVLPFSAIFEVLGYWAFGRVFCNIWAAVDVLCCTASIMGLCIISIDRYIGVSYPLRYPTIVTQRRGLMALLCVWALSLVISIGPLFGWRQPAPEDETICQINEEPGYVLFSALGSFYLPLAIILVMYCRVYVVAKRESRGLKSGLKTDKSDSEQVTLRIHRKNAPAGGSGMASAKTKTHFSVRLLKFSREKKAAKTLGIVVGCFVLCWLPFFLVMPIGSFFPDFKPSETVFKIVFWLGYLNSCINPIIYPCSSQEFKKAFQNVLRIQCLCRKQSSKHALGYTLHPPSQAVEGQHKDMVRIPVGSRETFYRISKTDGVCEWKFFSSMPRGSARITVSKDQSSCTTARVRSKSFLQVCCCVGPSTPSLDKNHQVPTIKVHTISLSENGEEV

[5] = biological target: T5, Alpha-1B adrenergic receptor (Homo sapiens, UniProt P35368); experiment: Displacement of [3H]prazosin from human alpha1B-adrenoceptor expressed in CHO cell membranes measured after 30 mins; how it was run: as §1
T5 sequence (P35368 whole entry): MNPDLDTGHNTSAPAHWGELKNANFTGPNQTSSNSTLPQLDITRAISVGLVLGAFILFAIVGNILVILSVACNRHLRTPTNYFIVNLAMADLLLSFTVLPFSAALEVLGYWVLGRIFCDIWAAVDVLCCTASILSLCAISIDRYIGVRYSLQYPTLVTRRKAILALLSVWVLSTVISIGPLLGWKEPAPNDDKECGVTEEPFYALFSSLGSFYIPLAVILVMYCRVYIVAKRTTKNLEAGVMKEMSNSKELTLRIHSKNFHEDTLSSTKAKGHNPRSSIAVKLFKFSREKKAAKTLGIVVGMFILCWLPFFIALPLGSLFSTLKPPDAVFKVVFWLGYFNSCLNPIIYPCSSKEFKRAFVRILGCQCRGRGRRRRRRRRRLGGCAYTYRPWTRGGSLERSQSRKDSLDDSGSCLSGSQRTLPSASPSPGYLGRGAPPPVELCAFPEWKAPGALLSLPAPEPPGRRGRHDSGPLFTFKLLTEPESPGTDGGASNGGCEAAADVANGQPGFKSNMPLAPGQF

[6] = biological target: T6, Alpha-1D adrenergic receptor (Rattus norvegicus) (UniProt P23944); experiment: Antagonist activity at alpha1D-adrenoceptor in Wistar rat thoracic aorta assessed as inhibition of (-)-NE-induced contractions preincubated for 60 mins before (-)-NE challenge measured after 1 hr in presence of normetanephrine hydrochloride and (+/-)-propranolol hydrochloride
T6 sequence (whole entry): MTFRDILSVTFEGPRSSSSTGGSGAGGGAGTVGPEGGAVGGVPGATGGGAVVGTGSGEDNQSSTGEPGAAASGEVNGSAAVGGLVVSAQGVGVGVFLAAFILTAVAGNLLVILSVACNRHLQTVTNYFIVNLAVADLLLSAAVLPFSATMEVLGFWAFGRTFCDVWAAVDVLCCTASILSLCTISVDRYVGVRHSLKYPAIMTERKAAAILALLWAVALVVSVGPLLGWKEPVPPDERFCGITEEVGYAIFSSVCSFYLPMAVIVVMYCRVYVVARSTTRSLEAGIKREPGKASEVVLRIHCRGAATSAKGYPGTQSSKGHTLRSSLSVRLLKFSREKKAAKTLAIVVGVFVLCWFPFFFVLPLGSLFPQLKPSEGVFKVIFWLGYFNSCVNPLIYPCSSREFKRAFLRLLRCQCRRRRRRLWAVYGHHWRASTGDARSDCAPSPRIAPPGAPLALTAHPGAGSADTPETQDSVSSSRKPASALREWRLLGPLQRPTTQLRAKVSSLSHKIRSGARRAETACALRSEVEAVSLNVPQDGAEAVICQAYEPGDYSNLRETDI
How it was run: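 Male Wistar rat thoracic aorta strips, endothelium rubbed off and checked by loss of 100 µM acetylcholine relaxation after 1 µM (-)-NE contraction. Krebs solution, 1 g tension, at least 2 h equilibration. Isometric cumulative (-)-NE curves at 1 h intervals; third used as control, fourth after 60 min antagonist. pKB from the ED50 dose ratio. Mean ± SE, 4-5 experiments.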

[7] = biological target: T7, Alpha-1A adrenergic receptor (Rattus norvegicus, UniProt P43140); experiment: Competitive antagonist activity at alpha1A-adrenoceptor in Wistar rat prostatic vas deference assessed as inhibition of (-)-NE-induced contractions preincubated for 60 mins before (-)-NE challenge measured after 45 mins by Schild plot analysis; settings: read-out: pA2 (converted); how it was run: as §2
T7 sequence (P43140 whole entry): T2 sequence (whole entry)

Row | Compound | Ki [1] [nM] | pKb [2] | pKb [3] | Ki [4] [nM] | Ki [5] [nM] | pKb [6] | Kb [7] [nM]
1 | CCOc1ccccc1N1CCN(CCc2cccc(OC)c2)CC1 | 2.57 | 8.39 | 8.13 | 2.95 | 25.1 | 8.11 | 
2 | COc1ccccc1N1CCN(CCc2ccc3c(c2)OCO3)CC1 | 1.26 | 8.47 | 8.11 | 3.47 | 5.25 | 8.57 | 
3 | CCOc1ccccc1N1CCN(CCc2ccc(OC)cc2)CC1 | 1.35 | 8.89 | 7.91 | 1.12 | 10.2 | 8.23 | 
4 | COc1ccc(CCN2CCN(c3ccccc3OC(C)C)CC2)cc1 | 3.09 |  |  | 2.24 | 14.8 |  | 
5 | COc1ccc(CCN2CCN(c3ccccc3OC(C)C)CC2)cc1OC | 1.35 | 9.55 | 8.74 | 2 | 10.5 | 9.12 | 
6 | CCOc1ccccc1N1CCN(CCc2ccc3c(c2)OCO3)CC1 | 1.51 | 9.09 | 8.85 | 1.12 | 5.37 | 8.84 | 
7 | CC(C)Oc1ccccc1N1CCN(CCc2ccc3c(c2)OCO3)CC1 | 1.74 | 8.27 | 8.03 | 0.389 | 12.9 | 8.33 | 4.17
8 | CC(C)Oc1ccccc1N1CCN(CCc2ccccc2)CC1 | 4.57 | 8.29 | 7.94 | 5.01 | 77.6 | 8.59 | 
9 | COc1ccccc1N1CCN(CCc2ccccc2)CC1 | 16.6 | 7.76 | 7.82 | 31.6 | 91.2 | 8.5 | 
10 | CCOc1ccccc1N1CCN(CCc2ccc(OC)c(OC)c2)CC1 | 0.603 | 9.1 | 8.89 | 2.09 | 15.8 | 8.79 | 
11 | COc1cccc(CCN2CCN(c3ccccc3OC(C)C)CC2)c1 | 1.32 | 8.87 | 8.92 | 2.75 | 13.8 | 9.46 | 
